Data: ChEMBL document CHEMBL1134325, “Diaminoindanes as microsomal triglyceride transfer protein inhibitors” (J Med Chem, 2001)
pIC50: −log10 of the molar value.

Key:
[1] = tested on: Canis familiaris; assay: Inhibition of plasma total triglycerides in the normolipidemic dogs after day 3 of oral administration of 5 mg/kg/ day.; assay type: functional, Canis lupus familiaris
[2] = tested on: Canis familiaris; assay: Inhibition of plasma total triglycerides in the normolipidemic dogs after day 0 of oral administration of 5 mg/kg/ day.; assay type: functional, Canis lupus familiaris
In short: (§1)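 Normolipidemic dogs dosed once daily for 4 days by oral gavage, compound suspended in cornstarch vehicle. Plasma sampled 24 h after dosing on days 0, 2, 3 and 4, assayed for triglycerides and total cholesterol (mg/dL). Mean percent inhibition versus day-0 level is given for treated dogs; n = 6 per group; significance by one-way ANOVA, p < 0.05.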

[3] = tested on: Rattus norvegicus; assay: Inhibition of total cholesterol in normolipidemic rats after 24 hr of 50 mg/kg oral dosing; assay type: functional
In short: (§2)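 Overnight-fasted normolipidemic rats received a single oral dose in cornstarch vehicle. Blood was drawn at 2, 6 and 24 h post-dose and assayed for triglycerides and total cholesterol, with free access to food after the 6 h sample. Value is mean percent inhibition versus a separate vehicle-treated group, unpaired t test p < 0.05, NS = no significant change, N = 6.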

[4] = tested on: Rattus norvegicus; assay: Inhibition of total cholesterol in normolipidemic rats after 2 hr of 50 mg/kg oral dosing; assay type: functional; in short: as §2
[5] = tested on: Canis familiaris; assay: Inhibition of plasma total cholesterol in the normolipidemic dogs after day 2 of oral administration of 2.5 mg/kg/ day.; assay type: functional, Canis lupus familiaris; in short: as §1
[6] = tested on: Canis familiaris; assay: Inhibition of plasma total cholesterol in the normolipidemic dogs after day 4 of oral administration of 1 mg/kg/ day; assay type: functional, Canis lupus familiaris; in short: as §1
[7] = tested on: Canis familiaris; assay: Inhibition of plasma total triglycerides in the normolipidemic dogs after day 0 of oral administration of 2.5 mg/kg/ day.; assay type: functional, Canis lupus familiaris; in short: as §1
[8] = tested on: Canis familiaris; assay: Inhibition of plasma total triglycerides in the normolipidemic dogs after day 2 of oral administration of 5 mg/kg/ day.; assay type: functional, Canis lupus familiaris; in short: as §1
[9] = tested on: Rattus norvegicus; assay: Inhibition of total cholesterol in normolipidemic rats after 24 hr of 10 mg/kg oral dosing; assay type: functional; in short: as §2
[10] = tested on: Rattus norvegicus; assay: Inhibition of total cholesterol in normolipidemic rats after 2 hr of 10 mg/kg oral dosing; assay type: functional; in short: as §2
[11] = tested on: Canis familiaris; assay: Inhibition of plasma total cholesterol in the normolipidemic dogs after day 2 of oral administration of 1 mg/kg/ day.; assay type: functional, Canis lupus familiaris; in short: as §1
[12] = tested on: Canis familiaris; assay: Inhibition of plasma total triglycerides in the normolipidemic dogs after day 0 of oral administration of 10 mg/kg/ day.; assay type: functional, Canis lupus familiaris; in short: as §1
[13] = tested on: Canis familiaris; assay: Inhibition of plasma total cholesterol in the normolipidemic dogs after day 2 of oral administration of 5 mg/kg/ day.; assay type: functional, Canis lupus familiaris; in short: as §1
[14] = tested on: Canis familiaris; assay: Inhibition of plasma total cholesterol in the normolipidemic dogs after day 0 of oral administration of 5 mg/kg/ day.; assay type: functional, Canis lupus familiaris; in short: as §1
[15] = tested on: Canis familiaris; assay: Inhibition of plasma total cholesterol in the normolipidemic dogs after day 3 of oral administration of 5 mg/kg/ day.; assay type: functional, Canis lupus familiaris; in short: as §1
[16] = tested on: Canis familiaris; assay: Inhibition of plasma total triglycerides in the normolipidemic dogs after day 3 of oral administration of 10 mg/kg/ day.; assay type: functional, Canis lupus familiaris
[17] = tested on: Canis familiaris; assay: Inhibition of plasma total triglycerides in the normolipidemic dogs after day 2 of oral administration of 1 mg/kg/ day.; assay type: functional, Canis lupus familiaris; in short: as §1
[18] = tested on: Canis familiaris; assay: Inhibition of plasma total triglycerides in the normolipidemic dogs after day 3 of oral administration of 2.5 mg/kg/ day.; assay type: functional, Canis lupus familiaris
[19] = tested on: Canis familiaris; assay: Inhibition of plasma total triglycerides in the normolipidemic dogs after day 4 of oral administration of 5 mg/kg/ day; assay type: functional, Canis lupus familiaris
[20] = tested on: Canis familiaris; assay: Inhibition of plasma total cholesterol in the normolipidemic dogs after day 0 of oral administration of 1 mg/kg/ day.; assay type: functional, Canis lupus familiaris; in short: as §1
[21] = tested on: Rattus norvegicus; assay: Inhibition of total cholesterol in normolipidemic rats after 6 hr of 50 mg/kg oral dosing; assay type: functional; in short: as §2
[22] = tested on: Canis familiaris; assay: Inhibition of plasma total triglycerides in the normolipidemic dogs after day 4 of oral administration of 2.5 mg/kg/ day; assay type: functional, Canis lupus familiaris
[23] = tested on: Canis familiaris; assay: Inhibition of plasma total cholesterol in the normolipidemic dogs after day 3 of oral administration of 1 mg/kg/ day.; assay type: functional, Canis lupus familiaris; in short: as §1
[24] = tested on: Rattus norvegicus; assay: Inhibition of plasma triglycerides in normolipidemic rats after 24 h of 10 mg/kg oral dosing; assay type: functional; in short: as §2
[25] = tested on: Canis familiaris; assay: Inhibition of plasma total triglycerides in the normolipidemic dogs after day 4 of oral administration of 1 mg/kg/ day; assay type: functional, Canis lupus familiaris
[26] = tested on: Canis familiaris; assay: Inhibition of plasma total cholesterol in the normolipidemic dogs after day 4 of oral administration of 10 mg/kg/ day.; assay type: functional, Canis lupus familiaris; in short: as §1
[27] = tested on: Canis familiaris; assay: Inhibition of plasma total cholesterol in the normolipidemic dogs after day 3 of oral administration of 10 mg/kg/ day.; assay type: functional, Canis lupus familiaris; in short: as §1
[28] = tested on: Canis familiaris; assay: Inhibition of plasma total triglycerides in the normolipidemic dogs after day 3 of oral administration of 1 mg/kg/ day.; assay type: functional, Canis lupus familiaris; in short: as §1
[29] = tested on: Canis familiaris; assay: Inhibition of plasma total cholesterol in the normolipidemic dogs after day 2 of oral administration of 10 mg/kg/ day.; assay type: functional, Canis lupus familiaris; in short: as §1
[30] = tested on: Canis familiaris; assay: Inhibition of plasma total triglycerides in the normolipidemic dogs after day 2 of oral administration of 10 mg/kg/ day.; assay type: functional, Canis lupus familiaris; in short: as §1
[31] = tested on: Rattus norvegicus; assay: Inhibition of plasma triglycerides in normolipidemic rats after 6 hr of 10 mg/kg oral dosing; no significant change; assay type: functional, organism-based; design: dose 10 mg/kg; in short: as §2
[32] = tested on: Canis familiaris; assay: Inhibition of plasma total cholesterol in the normolipidemic dogs after day 0 of oral administration of 10 mg/kg/ day.; assay type: functional, Canis lupus familiaris; in short: as §1
[33] = tested on: Canis familiaris; assay: Inhibition of plasma total cholesterol in the normolipidemic dogs after day 0 of oral administration of 2.5 mg/kg/ day.; assay type: functional, Canis lupus familiaris; in short: as §1
[34] = tested on: Canis familiaris; assay: Inhibition of plasma total triglycerides in the normolipidemic dogs after day 0 of oral administration of 1 mg/kg/ day.; assay type: functional, Canis lupus familiaris; in short: as §1
[35] = tested on: Canis familiaris; assay: Inhibition of plasma total triglycerides in the normolipidemic dogs after day 4 of oral administration of 10 mg/kg/ day; assay type: functional, Canis lupus familiaris
[36] = tested on: Canis familiaris; assay: Inhibition of plasma total cholesterol in the normolipidemic dogs after day 4 of oral administration of 2.5 mg/kg/ day; assay type: functional, Canis lupus familiaris; in short: as §1
[37] = tested on: Rattus norvegicus; assay: Inhibition of plasma triglycerides in normolipidemic rats after 2 hr of 10 mg/kg oral dosing; assay type: functional; in short: as §2
[38] = tested on: Canis familiaris; assay: Inhibition of plasma total cholesterol in the normolipidemic dogs after day 3 of oral administration of 2.5 mg/kg/ day.; assay type: functional, Canis lupus familiaris; in short: as §1
[39] = tested on: Canis familiaris; assay: Inhibition of plasma total cholesterol in the normolipidemic dogs after day 4 of oral administration of 5 mg/kg/ day; assay type: functional, Canis lupus familiaris; in short: as §1
[40] = tested on: Rattus norvegicus; assay: Inhibition of plasma triglycerides in normolipidemic rats after 24 hr of 50 mg/kg oral dosing; assay type: functional; in short: as §2
[41] = tested on: Rattus norvegicus; assay: Inhibition of plasma triglycerides in normolipidemic rats after 2 hr of 50 mg/kg oral dosing; assay type: functional; in short: as §2
[42] = tested on: Rattus norvegicus; assay: Inhibition of plasma triglycerides in normolipidemic rats after 6 hr of 50 mg/kg oral dosing; assay type: functional; in short: as §2
[43] = target: T1, Microsomal triglyceride transfer protein large subunit (Homo sapiens, UniProt P55157); assay: In vitro inhibitory activity against MTP using MTP transfer assay
T1 sequence (P55157 whole entry): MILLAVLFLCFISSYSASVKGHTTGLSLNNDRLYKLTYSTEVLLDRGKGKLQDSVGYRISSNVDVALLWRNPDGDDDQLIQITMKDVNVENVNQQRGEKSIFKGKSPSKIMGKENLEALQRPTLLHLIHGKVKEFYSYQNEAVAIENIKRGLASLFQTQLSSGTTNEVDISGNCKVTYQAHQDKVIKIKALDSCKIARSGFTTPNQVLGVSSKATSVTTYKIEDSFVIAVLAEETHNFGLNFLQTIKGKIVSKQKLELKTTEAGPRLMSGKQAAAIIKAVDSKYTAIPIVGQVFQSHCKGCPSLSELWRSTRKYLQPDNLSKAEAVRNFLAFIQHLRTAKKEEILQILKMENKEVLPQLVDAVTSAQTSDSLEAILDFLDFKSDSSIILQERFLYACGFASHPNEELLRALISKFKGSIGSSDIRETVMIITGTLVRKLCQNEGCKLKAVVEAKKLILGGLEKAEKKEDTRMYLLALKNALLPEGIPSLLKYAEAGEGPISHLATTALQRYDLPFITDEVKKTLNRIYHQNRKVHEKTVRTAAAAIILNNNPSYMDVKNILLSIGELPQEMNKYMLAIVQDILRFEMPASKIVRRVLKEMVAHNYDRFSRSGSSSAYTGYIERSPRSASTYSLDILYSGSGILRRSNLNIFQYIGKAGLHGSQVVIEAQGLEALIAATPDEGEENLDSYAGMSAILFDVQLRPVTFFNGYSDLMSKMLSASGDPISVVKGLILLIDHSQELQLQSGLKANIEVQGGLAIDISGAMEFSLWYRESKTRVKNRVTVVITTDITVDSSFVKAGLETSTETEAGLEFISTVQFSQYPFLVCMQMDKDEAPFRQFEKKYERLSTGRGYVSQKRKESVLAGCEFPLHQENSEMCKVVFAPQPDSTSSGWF

[44] = tested on: Rattus norvegicus; assay: Inhibition of total cholesterol in normolipidemic rats after 6 hr of 10 mg/kg oral dosing; assay type: functional; in short: as §2
[45] = tested on: Canis familiaris; assay: Inhibition of plasma total triglycerides in the normolipidemic dogs after day 2 of oral administration of 2.5 mg/kg/ day.; assay type: functional, Canis lupus familiaris; in short: as §1

Compound COC(=O)N1CCN([C@H]2Cc3ccc(NC(=O)c4cccc(C)c4-c4ccc(C(F)(F)F)cc4)cc3C2)CC1 has a Lipid level [1] of 17 mg/dL, a Lipid level [2] of 37 mg/dL and a Reduction [3] of 18%. For the same compound, the Reduction [4] was 35%, the Lipid level [5] was 67 mg/dL and the Lipid level [6] was less than 73 mg/dL. For the same compound, the Lipid level [7] was 58 mg/dL, the Lipid level [8] was 20 mg/dL and the Reduction [9] was 15%. For the same compound, the Reduction [10] was 40%, the Lipid level [11] was 91 mg/dL and the Lipid level [12] was 62 mg/dL. For the same compound, the Lipid level [13] was 79 mg/dL, the Lipid level [14] was 127 mg/dL and the Lipid level [15] was less than 53 mg/dL. It also gave a Lipid level [16] of 18 mg/dL, a Lipid level [17] of 28 mg/dL and a Lipid level [18] of 20 mg/dL. For the same compound, the Lipid level [19] was 14 mg/dL, the Lipid level [20] was 120 mg/dL and the Reduction [21] was 50%. For the same compound, the Lipid level [22] was 25 mg/dL, the Lipid level [23] was 83 mg/dL and the Reduction [24] was 29%. For the same compound, the Lipid level [25] was 28 mg/dL, the Lipid level [26] was less than 31 mg/dL and the Lipid level [27] was 50 mg/dL. The Lipid level [28] was 26 mg/dL, the Lipid level [29] was 79 mg/dL and the Lipid level [30] was 24 mg/dL. The NS [31] was “no significant change”, the Lipid level [32] was 143 mg/dL and the Lipid level [33] was 109 mg/dL. For the same compound, the Lipid level [34] was 38 mg/dL, the Lipid level [35] was 19 mg/dL and the Lipid level [36] was less than 42 mg/dL. For the same compound, the Reduction [37] was 70%, the Lipid level [38] was 53 mg/dL and the Lipid level [39] was 38 mg/dL. The Reduction [40] was 44%, the Reduction [41] was 80% and the Reduction [42] was 56%. It also gave a pIC50 [43] of 7.40, a Reduction [44] of 29% and a Lipid level [45] of 28 mg/dL.
